Assay results reported in the RNAGym collection of RNA variant scans (doi:10.1126/science.aae0568).
Variants at the floor of the assay were thinned out.

B1: tRNA (parent)
chain: GUUCCGUUGGCGUAAUGGUAACGCGUCUCCCUCCUAAGGAGAAGACUGCGGGUUCGAGUCCCGUACGGAACG

Variants of: B1
Experiment: yeast fitness relative to wild type (ratio to wild type); higher = fitter; tRNA-Arg(CCU), competitive growth, 37 C, YPD
Method in brief: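 Changes in genotype frequencies gave Darwinian fitness relative to wild type. Frequencies were read by 100-nucleotide paired-end sequencing of gene amplicons before and after pooled Saccharomyces cerevisiae strains, carrying tRNA-Arg(CCU) gene variants at the native locus, were competed in YPD at 37°C for 24 hours in six replicates. A genotype was kept only with ≥ 100 starting reads, and estimates < 0.5 were set to 0.5.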

Which yeast fitness does the source give for GUCCGGUUGGCGUUAUGGUAACGCGUCUCCCUCCUAAGGAGAGGACUGCGGGUUCGAGUCCCGUACCGAACG [U3C C5G A14U A43G G67C] here?
Its yeast fitness is ≤ 0.5.

Which yeast fitness does the source give for GUCCCGUUGGAGUAAUGGUAACGCGUGUCCCUACUAAGGAGAAGAAUGCGGGUUCGAGUCCCGUACGGAACG [U3C C11A C27G C33A C46A] here?
Its yeast fitness is 0.541.

Which yeast fitness does the source give for GUCCCGUUGGAGUAAUGGUAACGCGUCUCCAUCCUAAGGAGGAGACUGCGGGUUCGAGUCCCGUACGCAACG [U3C C11A C31A A42G G68C] here?
The yeast fitness was ≤ 0.5.

With GUCCAGUUGGGGUAAUGGUUACGCCUCUCCCACCUAAGGAGAAGACUGCGGGUUCGAGUCCCGUACGGAACG [U3C C5A C11G A20U G25C U32A] as the variant, how does the yeast fitness read?
The yeast fitness was ≤ 0.5.

With GUCCGGUUGGCGUAGUGGUAACGCGUCUCCCUCCUAAGGAGAAGACUGCGGGUUCGAGUCCCGUACGGAACG [U3C C5G A15G] as the variant, how does the yeast fitness read?
Its yeast fitness is ≤ 0.5.

For GUCCAGUUGGCGUAUUGGUGACGCGUCUCCCUCCUAAGGAGAAGACUGCGGGUUCGAGUCCCGUACGGAACG [U3C C5A A15U A20G], which yeast fitness is on record?
Its yeast fitness is ≤ 0.5.

With GUCCUGUUGGCGUAAUGGUAGCGCGUCUCCCUCGUAAGGAGAAGACUGCGGGUUCGAGUCCCGUACGGAACG [U3C C5U A21G C34G] as the variant, how does the yeast fitness read?
The yeast fitness was ≤ 0.5.

Which yeast fitness does the source give for GUCCCGUUGGAGUAAUGGUAACGCGUGUCCCUACUAAGGAGAAGACUGCGGGUUCGAGUCCCGUACGGAACG [U3C C11A C27G C33A] here?
The yeast fitness was 0.579.

With GUCUCGUUGACGUAAUGGUAACGCGUCUCUCUCCUAAGGAGAAGACUGUGGGUUCGAGUCCCGUACGGAACG [U3C C4U G10A C30U C49U] as the variant, how does the yeast fitness read?
Its yeast fitness is 0.598.

For GUCCGGUUGGCGUAAUGGUAACGAGUCUCCCUCCUAAGGAGAAGACUGCGGGUUCGAGUCCCGUACGGAACG [U3C C5G C24A], which yeast fitness is on record?
Its yeast fitness is ≤ 0.5.

Which yeast fitness does the source give for GUCCGGUUGGCGUAAUGGUAACGCGUCUCCCUCUUAAGGAGAAGACUGCGGGUUCGAGUCCCGUACGGAACG [U3C C5G C34U] here?
Its yeast fitness is ≤ 0.5.

For GUCCAGUUGGGGUAAUGGUUACGCCUCUCCCUCCUAAGGAGAAGACUGCGGGUUCAAAUCCCGUACCGAACG [U3C C5A C11G A20U G25C G56A G58A G67C], which yeast fitness is on record?
Its yeast fitness is ≤ 0.5.

Which yeast fitness does the source give for GUCUCGUUGGCGUAAUGGUAACGCGUCUCCCUCCUAAGGAGAAGACUGCGGGUUUGAGUCCCGUACGGAACG [U3C C4U C55U] here?
The yeast fitness was 0.699.

With GUCCCGUUGGAGUAAUGGUAACGCGUGUCCCUACUAAGGAGACGAAUGCGGGUUCGAGUCCCGUACGGAUCG [U3C C11A C27G C33A A43C C46A A70U] as the variant, how does the yeast fitness read?
Its yeast fitness is 0.528.

With GUCCUGUUGGCGUAAUGGUAACGCGUCUCCCUCCUAGGGAGACGACUGCGGGUUCGAGUCCUGUACGGAACG [U3C C5U A37G A43C C62U] as the variant, how does the yeast fitness read?
The yeast fitness was ≤ 0.5.

For GUCCGGUUGGGGUAAUGGUAACGCGUCUCCCUCCUAAGGAGAAGCCUGCGGGUUCGAGUCCCGUACGGAACG [U3C C5G C11G A45C], which yeast fitness is on record?
Its yeast fitness is ≤ 0.5.

For GUCCGGUUGGCGUAAUGGUAUCGCGUCUCCCUCCUAAGGAGCAGACUGCGGGUUCGAGUCCCGUACGGAGCG [U3C C5G A21U A42C A70G], which yeast fitness is on record?
Its yeast fitness is 0.542.

For GUCCAGUUGGCGUAAUGGUAACGCGUCUCCCUCCUAAGGAGAAGACUGCGGGUUAGAGUACCGUACGGAACG [U3C C5A C55A C60A], which yeast fitness is on record?
Its yeast fitness is ≤ 0.5.

For GUCCGGUUGGCGUAAUAGUAACGCGUCUCCCUCCUAAGGCGAAGACUGCGGGUUCGAGCCCCGUACGGAACG [U3C C5G G17A A40C U59C], which yeast fitness is on record?
Its yeast fitness is ≤ 0.5.

With GUCCAGUAGGCGUAAUGGUAACGCAUCUCCCUCCUAAGGAGAAGGCUGCGGGUUCGAGUCCCGUACGGAACG [U3C C5A U8A G25A A45G] as the variant, how does the yeast fitness read?
The yeast fitness was ≤ 0.5.

With GUCCCGUUGGAGUAAUGGUAACGCGUCUCCAUCCUAAGGAGAAGACUGCGGGUUCGAGUCCCGUACGCAACG [U3C C11A C31A G68C] as the variant, how does the yeast fitness read?
The yeast fitness was 0.582.

Which yeast fitness does the source give for GUCCGGUUGGCGUAAUGGUAACGCGUCUCCCUCCUAAGGAGAAGACUGCGGGUUCGAGUCCCCUAGGGAACG [U3C C5G G63C C66G] here?
Its yeast fitness is ≤ 0.5.

With GUCCGGUUGGCGUAAUGGUAACGCGUCUCCCUCCUAAGGAGAAGACUGCGGGUUCGAGUCCCGUACUGAACG [U3C C5G G67U] as the variant, how does the yeast fitness read?
The yeast fitness was 0.542.

Which yeast fitness does the source give for GUCCUGUUGGCGUAAUGGUAAUGCGUCUCCCUCCUAAGGUGAUGACUGCGGGUUCGAGUCCCGUACGGAACG [U3C C5U C22U A40U A43U] here?
The yeast fitness was ≤ 0.5.

With GUCCGGUUGGCGUACUGGUAACGCGUGUCCCUCCUAAGGAGAAGACUGCGGGUUCGAGUCCCGUACGGUACG [U3C C5G A15C C27G A69U] as the variant, how does the yeast fitness read?
Its yeast fitness is ≤ 0.5.

With GUCCGGUUGGCGUAAUGGUAACGCGUCUCGCUCCUCAGGAGAAGACUGCGGGUUCGAGUCCCGUACGGAACG [U3C C5G C30G A36C] as the variant, how does the yeast fitness read?
Its yeast fitness is ≤ 0.5.

With GUCCGGUUGGCGUAAUGGUAACGCGUCUCCCUCCUAAGGAGAAGACUGCGGGUUCGAGUCUCGUACGGAACG [U3C C5G C61U] as the variant, how does the yeast fitness read?
The yeast fitness was ≤ 0.5.

Which yeast fitness does the source give for GUCCGGUUGGCGUAAUGGGAACGCGUCUCCAUCCUAAGGAGAAGAAUGCGGGUUCAUGUCCCGUACGGAACG [U3C C5G U19G C31A C46A G56A A57U] here?
Its yeast fitness is ≤ 0.5.

Which yeast fitness does the source give for GUCCGGUUGGGGUAAUGGUAACGCGUCUCCCUCCUAAGGAGAAGACUGCGGGUUCGAGUCCCGUACGGAACG [U3C C5G C11G] here?
The yeast fitness was ≤ 0.5.

For GUCCCGUUGGAGUAAUGGGAACGAGUCUCCCUCCUAAGGCGAAGUCUGCGGGUUCGAGUCCCGUACGGAACG [U3C C11A U19G C24A A40C A45U], which yeast fitness is on record?
The yeast fitness was ≤ 0.5.

For GUCCCGUUGGAGUAAUGGUAGCGCGUCCCCCGCCUAAGGAGAAGACUGCGGGUUCGAGUCCCGUACGGAACG [U3C C11A A21G U28C U32G], which yeast fitness is on record?
Its yeast fitness is ≤ 0.5.

Which yeast fitness does the source give for GUCCCGUUGGAGUAAUGGUAACGCGUCUCCAUCCUAAGGAGAAGACUGCGGGUUCGAGUCCCGUACGGAACG [U3C C11A C31A] here?
Its yeast fitness is 0.556.

For GUCCCGUUGGAGUAAUGGUAACGCGUCUCCCUCCUAAGGAGAAGACUGCGGGUUCGAGUCCCGUACGGAACG [U3C C11A], which yeast fitness is on record?
Its yeast fitness is 0.65.

For GUCCGGUUGGCGUAAUGGUAACGCGUCUCCCUCCUAAGGAGAAGACUGCGGGUUCGAGUCCCGUACGGAACG [U3C C5G], which yeast fitness is on record?
The yeast fitness was 0.761.

For GUCCAGUUGGCGUAAUGCUAACGCGUCUCCCUCCUAAGGAGAAGCCUGCGGGUUCCAGUUCCGUACGUAACG [U3C C5A G18C A45C G56C C60U G68U], which yeast fitness is on record?
Its yeast fitness is ≤ 0.5.

Which yeast fitness does the source give for GUCCUGUUGGCGUAAUGGUAACGCGUCUCCCUGUUAACGAGAAGACAGCGGGUUCGAGUCCCGUACGGAACG [U3C C5U C33G C34U G38C U47A] here?
The yeast fitness was ≤ 0.5.

Which yeast fitness does the source give for GUCCGGUUGGCGUAAUGGUAACGCGUCUCCCUCCUAAAGAGAAGACUGCGGGUUCGAGUCCCGUGGGGAACG [U3C C5G G38A A65G C66G] here?
Its yeast fitness is ≤ 0.5.

With GUCCUGUUGGCGUAAUGGUAACGCGUCUCCCUCCUAUGGAGAAGACUGUGGGCUCGAGUCCCGUACGGAACG [U3C C5U A37U C49U U53C] as the variant, how does the yeast fitness read?
The yeast fitness was 0.597.
